Measured values gathered from unrelated publications.
Target: Serine/threonine-protein kinase pim-2 (PIM2, Homo sapiens, UniProt Q9P1W9)

COc1cc(Nc2cnc(C#N)c(O[C@H](C)CN(C)C)n2)ncc1-c1cnn(C)c1  remaining activity (enzyme activity; inhibitor; radiometric; 1 µM): 98%
Cc1cnc(NC2CCOCC2)nc1-n1cnc(C(=O)NC(CN)c2cc(F)cc(Cl)c2)c1 (stereo not shown)  remaining activity (enzyme activity; inhibitor; radiometric; 1 µM): 100%
COc1cc2ncnc(Nc3ccc(Oc4ccccc4)c(C)c3C)c2cc1OC  inhibition (enzyme activity; inhibitor; 1 µM): -2%
C=CC(=O)Nc1cc(Nc2nccc(Nc3cc(Cl)c(F)cc3C(C)(C)O)n2)c(OC)cc1N1CC[C@@H](N(C)C)C1  inhibition (enzyme activity; inhibitor; 1 µM): 16%
Cc1ccc(Nc2nccc(N(C)c3ccc4c(C)n(C)nc4c3)n2)cc1S(N)(=O)=O  remaining activity (enzyme activity; inhibitor; 0.5 µM): 101%
CC(C)CC(=O)N1CCc2nc(-c3ccc(Br)cc3)nc(N(C)Cc3ccccc3)c2C1  remaining binding (cell-free assay; competition with immobilised ligand; 0.1 µM): 100%
CC(C)(C)c1nc(-c2cccc(NS(=O)(=O)c3c(F)cccc3F)c2F)c(-c2ccnc(N)n2)s1  remaining activity (enzyme activity; inhibitor; radiometric; 1 µM): 77%
O=c1nc(-c2ccccn2)sc2ccccc12  remaining binding (binding; competition with immobilised ligand; 1 µM): 97%
O=C(CSc1nc2nccnc2c(=O)n1CCc1ccccc1)Nc1nccs1  inhibition (enzyme activity; inhibitor; 10 µM): -5%
COc1cc(Cl)c(C(=O)N[C@@H](CN[C@H]2CC[C@@H](N)CC2)Cc2ccc(C#N)cc2)cc1-c1ccc(CN[C@H](C)c2ccc(C)cc2)o1  remaining activity (enzyme activity; inhibitor; 1 µM): 92%
Cc1ccc(NC(=O)c2ccc(C)c(C(F)(F)F)c2)cc1C#Cc1nn(C2CCC(O)CC2)c2ncnc(N)c12 (stereo not shown)  remaining signal (cell-free assay; 10 µM): 112%
N#Cc1ccc(Nc2ccc3[nH]c(=O)[nH]c3c2)c(Cl)c1  remaining binding (cell-free assay; competition with immobilised ligand; 1 µM): 83%
FC(F)c1nc2ccccc2n1-c1nc(N2CCOCC2)nc(N2CCOCC2)n1  remaining activity (enzyme activity; inhibitor; 10 µM): 92%
CCCS(=O)(=O)Nc1ccc(F)c(C(=O)c2c[nH]c3ncc(-c4ccc(Cl)cc4)cc23)c1F  inhibition (enzyme activity; inhibitor; 1 µM): < 10%
Cc1nc(N2CC[C@@H](O)C2)ncc1-c1cc(C(F)(F)F)cc2[nH]ncc12  remaining binding (binding; competition with immobilised ligand; 1 µM): 89%
CN1CC(Oc2cnc(C#N)cc2-c2ccn3nc(NC(=O)C4CC4)cc3c2)C1  inhibition (enzyme activity; inhibitor; 1 µM): 4%
O=C1NC(c2ccccn2)Sc2ccccc21 (stereo not shown)  remaining binding (cell-free assay; competition with immobilised ligand; 1 µM): 88%
CC(C)(C)C(=O)c1sc(NC2CCCCC2)nc1N  remaining activity (enzyme activity; inhibitor; 10 µM): 109%
CC(=O)N1CCC(c2ccc(C(=O)NC(=N)N)cc2C(F)(F)F)CC1  remaining binding (cell-free assay; competition with immobilised ligand; 1 µM): 100%
COc1cc(Nc2c(C#N)cnc3cc(OCCCN4CCN(C)CC4)c(OC)cc23)c(Cl)cc1Cl  remaining signal (cell-free assay; 0.5 µM): 111%
CSc1nc(C)c(-c2ccnc(Nc3ccc(N4CCOCC4)cc3)c2)[nH]1  inhibition (enzyme activity; inhibitor; 10 µM): -4.8%
CNC(=O)c1ccc(Nc2ncc(C(F)(F)F)c(NCc3nccnc3N(C)S(C)(=O)=O)n2)cc1  remaining binding (cell-free assay; competition with immobilised ligand; 0.1 µM): 100%
CCCOc1ccc(OC)c(F)c1C(=O)c1ccc(C(=O)N[C@@H]2CNC[C@H]2NC(=O)c2ccc3[nH]ncc3c2)cc1  remaining activity (enzyme activity; inhibitor; 10 µM): 101%
CNC(=O)c1cc(Oc2ccc(NC(=O)Nc3ccc(Cl)c(C(F)(F)F)c3)cc2)ccn1  inhibition (enzyme activity; inhibitor; 0.3 µM): 6%
Cc1ccc(NC(=O)c2ccc(CN3CCN(C)CC3)cc2)cc1Nc1nc(-c2cccnc2)cs1  remaining signal (cell-free assay; 0.5 µM): 118%
O=C(Nc1cnn(-c2csc(C(=O)NC3COC3)c2)c1)Nc1c(F)cccc1Cl  remaining activity (enzyme activity; inhibitor; 5 µM): 129%
Cc1nccc(COC(=O)N2C[C@@H]3[C@@H](CNC(=O)c4ccc5[nH]nnc5c4)[C@@H]3C2)n1  remaining binding (cell-free assay; competition with immobilised ligand; 1 µM): 0%
CC(C)(O)[C@H]1CC[C@H](Nc2ccc3ncc(-c4cccc(C(F)(F)F)c4)n3n2)CC1  remaining activity (enzyme activity; inhibitor; 1 µM): 29.8%
FC(F)(F)Oc1cccc(-c2cnc3ccc(-c4ccncc4)nn23)c1  activity vs control (enzyme activity; inhibitor; radiometric; 1 µM): 88%
N#CCCc1ccc2c(c1)-c1[nH]c3ccc([N+](=O)[O-])cc3c1CC(=O)N2  remaining signal (cell-free assay; 0.5 µM): 104%
COc1cc(/C=C/C(=O)CC(=O)/C=C/c2ccc(O)c(OC)c2)ccc1O  activity vs control (enzyme activity; inhibitor; 1 µM): 74%
